# Test results published in ChEMBL document CHEMBL1136700, “Identification of a broad-spectrum azasordarin with improved pharmacokinetic properties” (Bioorg Med Chem Lett, 2003).
# How the values were obtained:
# Cryptococcus neoformans = assay: Minimum inhibitory concentration against Cryptococcus neoformans after 48 hours; type: functional
# How it was run: (§1)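 Antifungal susceptibility read visually; MIC taken as lowest drug concentration giving 90–100% inhibition of visible growth relative to drug-free controls, read over 48 h, or after 24 h where footnoted. Organisms: C. parapsilosis, C. albicans, Cryptococcus neoformans, C. glabrata, Aspergillus fumigatus, Aspergillus flavus.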
# Candida parapsilosis = assay: Minimum inhibitory concentration (MIC) to Candida parapsilosis after 48 hr; type: functional; conditions: Lodderomyces parapsilosis, 48 h; read-out: MIC; how it was run: as §1
# Aspergillus fumigatus = assay: Minimum inhibitory concentration (MIC) to Aspergillus fumigatus after 48 hr; type: functional; conditions: Aspergillus fumigatus, 48 h; read-out: MIC; how it was run: as §1
# Nakaseomyces glabratus = assay: Minimum inhibitory concentration (MIC) to Candida glabrata after 48 hours; type: functional; conditions: Nakaseomyces glabratus, 48 h; read-out: MIC; how it was run: as §1
# Aspergillus flavus = assay: Minimum inhibitory concentration (MIC) against Aspergillus flavus after 24 hours; type: functional; conditions: Aspergillus flavus, 24 h; read-out: MIC; how it was run: as §1
# Candida albicans = assay: Minimum inhibitory concentration (MIC) to Candida albicans after 48 hr; type: functional; how it was run: as §1
# [1] = Total body clearance was determined; type: ADME, organism-based; conditions: in vivo
# How it was run: (§2)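 Mice dosed iv at 5 mg/kg or orally at 20 mg/kg, n = 3; drug concentrations measured in plasma/serum over time to derive half-life, Cmax, total body clearance, steady-state volume and oral bioavailability.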
# [2] = Volume of steady state concentration was determined; type: ADME, organism-based; conditions: in vivo; read-out: Vss; how it was run: as §2
# [3] = Half life period was measured upon intravenous administration (5 mg/kg); type: ADME, organism-based; conditions: in vivo; how it was run: as §2
MIC (Cryptococcus neoformans),MIC (Candida parapsilosis),MIC (Aspergillus fumigatus),MIC (Nakaseomyces glabratus),MIC (Aspergillus flavus),MIC (Candida albicans),clearance [1],Vd [2],half-life [3],SMILES
0.5 µg/mL,4 µg/mL,> 128 µg/mL,< 0.06 µg/mL,> 128 µg/mL,< 0.06 µg/mL,,,,COc1ccc(CN2C[C@H](OCC34C[C@@H]5[C@H](C)CC[C@H]5C5(C=O)CC3C=C(C(C)C)[C@@]45C(=O)O)OC[C@H]2C)cc1
> 128 µg/mL,> 128 µg/mL,> 128 µg/mL,8 µg/mL,> 128 µg/mL,2 µg/mL,,,,CC(C)C1=CC2CC3(C=O)[C@@H]4CC[C@@H](C)[C@H]4CC2(CO[C@H]2CN(CC4CC4)[C@H](C)CO2)[C@]13C(=O)O
2 µg/mL,> 128 µg/mL,> 128 µg/mL,0.125 µg/mL,> 128 µg/mL,< 0.06 µg/mL,,,,CC(C)C1=CC2CC3(C=O)[C@@H]4CC[C@@H](C)[C@H]4CC2(CO[C@H]2CN(c4ccc(Cl)s4)[C@H](C)CO2)[C@]13C(=O)O
4 µg/mL,> 128 µg/mL,> 128 µg/mL,1 µg/mL,128 µg/mL,0.25 µg/mL,,,,C=C(C#N)CN1C[C@H](OCC23C[C@@H]4[C@H](C)CC[C@H]4C4(C=O)CC2C=C(C(C)C)[C@@]34C(=O)O)OC[C@H]1C
< 0.008 µg/mL,0.5 µg/mL,8 µg/mL,0.015 µg/mL,0.125 µg/mL,< 0.008 µg/mL,,,,C=C(Cl)CN1C[C@H](OCC23C[C@@H]4[C@H](C)CC[C@H]4C4(C=O)CC2C=C(C(C)C)[C@@]34C(=O)O)OCC12CCCC2
4 µg/mL,> 128 µg/mL,> 128 µg/mL,1 µg/mL,> 128 µg/mL,< 0.06 µg/mL,,,,CC(C)C1=CC2CC3(C=O)[C@@H]4CC[C@@H](C)[C@H]4CC2(CO[C@H]2CN(Cc4ccccc4Cl)[C@H](C)CO2)[C@]13C(=O)O
< 0.06 µg/mL,4 µg/mL,128 µg/mL,0.125 µg/mL,4 µg/mL,< 0.06 µg/mL,,,,C=C(Br)CN1C[C@H](OCC23C[C@@H]4[C@H](C)CC[C@H]4C4(C=O)CC2C=C(C(C)C)[C@@]34C(=O)O)OC[C@H]1C
0.125 µg/mL,8 µg/mL,> 128 µg/mL,0.125 µg/mL,8 µg/mL,< 0.06 µg/mL,,,,C=C(C)CN1C[C@H](OCC23C[C@@H]4[C@H](C)CC[C@H]4C4(C=O)CC2C=C(C(C)C)[C@@]34C(=O)O)OC[C@H]1C
16 µg/mL,32 µg/mL,> 128 µg/mL,< 0.06 µg/mL,> 128 µg/mL,< 0.06 µg/mL,,,,CC(C)C1=CC2CC3(C=O)[C@@H]4CC[C@@H](C)[C@H]4CC2(CO[C@H]2CN(CC=C(Cl)Cl)[C@H](C)CO2)[C@]13C(=O)O
128 µg/mL,> 128 µg/mL,> 128 µg/mL,64 µg/mL,> 128 µg/mL,8 µg/mL,,,,C=CC(=O)N1C[C@H](OCC23C[C@@H]4[C@H](C)CC[C@H]4C4(C=O)CC2C=C(C(C)C)[C@@]34C(=O)O)OC[C@H]1C
> 128 µg/mL,> 128 µg/mL,> 128 µg/mL,8 µg/mL,> 128 µg/mL,0.25 µg/mL,,,,CC(C)=CCN1C[C@H](OCC23C[C@@H]4[C@H](C)CC[C@H]4C4(C=O)CC2C=C(C(C)C)[C@@]34C(=O)O)OC[C@H]1C
> 128 µg/mL,8 µg/mL,> 128 µg/mL,0.125 µg/mL,4 µg/mL,< 0.06 µg/mL,13 mL/min/kg,0.49 L/kg,26.4 min,C=C(Cl)CN1C[C@H](OCC23C[C@@H]4[C@H](C)CC[C@H]4C4(C=O)CC2C=C(C(C)C)[C@@]34C(=O)O)O[C@H](C)C1
0.25 µg/mL,4 µg/mL,64 µg/mL,0.125 µg/mL,4 µg/mL,< 0.06 µg/mL,,,,C=C(Cl)CN1C[C@H](OCC23C[C@@H]4[C@H](C)CC[C@H]4C4(C=O)CC2C=C(C(C)C)[C@@]34C(=O)O)O[C@@H]2CCC[C@H]21
